≈ marks a conversion by molar mass, not a printed value. Calls of active or inactive are those of the source.

The target in series [1] is Neuronal acetylcholine receptor subunit alpha-7 (Homo sapiens) (UniProt P36544). As to the kind of experiment: Positive allosteric modulation of human alpha7 nAChR expressed in Xenopus laevis oocytes assessed as acetyl choline-evoked currents at 10 uM at -80 mV holding potential prtreated for 2 mins followed by co-treatment with acetyl choline by electrophysiology method relative to acetyl choline. The format is cell-based. In outline: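 Defolliculated Xenopus laevis oocytes were injected with 5 ng α7 cRNA and recorded 2–3 days later at 22°C, -80 mV. Compound (10 μM) was bath-preapplied for 2 min, then co-applied with 200 μM ACh by fast pipette application for 0.6 s. Peak current is expressed relative to the ACh-alone control (100%).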

The nature of series [2]: Aqueous solubility of the compound in PBS buffer. The format is physicochemical.
Series [3] in a line: Permeability across apical to basolateral side in human Caco2 cells. In kind it is ADME, cell-based. The conditions noted are these: Caco-2, read-out: permeability. (In general: Caco-2 monolayers are a common model of the intestinal barrier.)
For series [4], the system named is Rattus norvegicus. The series can be described thus: Analgesic activity in CFA-induced paw inflammation Wistar rat model assessed as increase in paw withdrawal latency at 10 mg/kg, iv administered at 24 hrs post CFA injection measured at 30 mins post compound administration. The format is functional, organism-based. In outline: (§1)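 Male Wistar rats (250–300 g). CFA emulsion (1:1 oil/saline, 0.5 mg/ml, 50 μl) was injected intraplantar into the hind paw. 24 h later, compound was dissolved in DMSO, diluted in 0.9% saline (final DMSO 2,5%) and given iv at 10 mg/kg in 0,5 ml. Paw withdrawal latency was measured on a dynamic plantar aesthesiometer (ramp 2.5 g/s, 50 g cutoff), as the mean of three readings per time point, for up to 4 h; n ≥ 6 rats/group, two-way ANOVA with Bonferroni.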

The subject of series [5] is Rattus norvegicus. The series can be described thus: Analgesic activity in CFA-induced paw inflammation Wistar rat model assessed as increase in paw withdrawal latency at 10 mg/kg, iv administered at 24 hrs post CFA injection measured at 1 hr post compound administration. In kind it is functional, organism-based. In outline:
as §1

Sequence of Neuronal acetylcholine receptor subunit alpha-7 (Homo sapiens) (P36544 whole entry): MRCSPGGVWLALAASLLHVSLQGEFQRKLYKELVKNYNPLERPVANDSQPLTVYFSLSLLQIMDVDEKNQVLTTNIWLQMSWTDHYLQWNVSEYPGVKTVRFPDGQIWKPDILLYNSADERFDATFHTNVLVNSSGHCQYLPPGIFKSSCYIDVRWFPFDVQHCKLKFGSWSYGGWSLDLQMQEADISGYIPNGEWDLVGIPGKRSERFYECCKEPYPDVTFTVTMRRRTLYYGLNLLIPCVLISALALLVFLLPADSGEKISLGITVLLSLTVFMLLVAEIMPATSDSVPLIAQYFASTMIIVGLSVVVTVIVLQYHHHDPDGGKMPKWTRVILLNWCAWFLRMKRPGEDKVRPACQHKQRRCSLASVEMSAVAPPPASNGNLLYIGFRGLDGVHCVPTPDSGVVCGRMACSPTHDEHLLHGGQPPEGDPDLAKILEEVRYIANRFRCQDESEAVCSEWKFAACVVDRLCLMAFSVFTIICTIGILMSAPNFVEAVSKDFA

The term solubility denotes how much of the substance goes into solution per volume. Take `O=C(CCc1ccc(O)cc1)c1cc(O)ccc1O`: the Activity in series [1] came to 666%. For the same compound, the solubility in series [2] (PBS buffer, read-out: solubility) is 160 µM (≈ 41.3 µg/mL). In addition, the Papp A→B in series [3] came to 33.5 ×10⁻⁶ cm/s.

`O=C(CCc1ccc(O)cc1O)c1cc(O)ccc1O`: the Activity in series [1] was determined as 989%.

For the compound `Br.CC(C)C(N)C(=O)NC(C(=O)Oc1ccc(CCC(=O)c2cc(O)ccc2O)cc1)C(C)C` (stereo in doubt), in the series on Rattus norvegicus [4], the result was Active. Further, in series [1], the Activity amounted to 14.7%. Also, in series [2] (buffer), the solubility entry is “Soluble”. Further, the result with Rattus norvegicus [5] was inactive.

With `Br.CC(C)C(N)C(=O)N1CCC[C@H]1C(=O)NC(C(=O)Oc1ccc(CCC(=O)c2cc(O)ccc2O)c(O)c1)C(C)C` (stereo in doubt), the Activity in series [1] stood at 25.3%. Besides, the solubility result in series [2] (buffer) is recorded as “Soluble”.

Take `CC(C)C(N)C(=O)N1CCC[C@H]1C(=O)NC(C(=O)Oc1ccc(CCC(=O)c2cc(O)ccc2O)cc1)C(C)C` (stereo in doubt): the Activity in series [1] amounted to 24.7%. In the series on Rattus norvegicus [5], the outcome was Active.

With `CC(C)C(N)C(=O)NC(C(=O)Oc1ccc(/C=C/C(=O)c2cc(O)ccc2O)c(O)c1)C(C)C` (stereo in doubt), in series [1], the Activity is 24.5%.

For the compound `CC(C)C(N)C(=O)NC(C(=O)Oc1ccc(CCC(=O)c2cc(O)ccc2O)c(O)c1)C(C)C` (stereo in doubt), in series [1], the Activity came to 26.7%.

The record behind these values is ChEMBL document CHEMBL4138200, “Amino acid and peptide prodrugs of diphenylpropanones positive allosteric modulators of α7 nicotinic receptors with analgesic activity” (Eur J Med Chem, 2018).
